PAFAH1B3 inh – blocks human PAF acetylhydrolase 1B catalytic subunit 3. Q15102. recombinant PAFAH1B3, FP-rhodamine probe, fluorescence polarization. inhibition, % at 3.39 µM. 340,000 compounds, 0.28% hits. AID 492972;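 active = inhibition above the screen-wide average of all tested compounds plus 3 SD, cut at about 25% in these data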
Target sequence (Q15102 whole entry, looked up): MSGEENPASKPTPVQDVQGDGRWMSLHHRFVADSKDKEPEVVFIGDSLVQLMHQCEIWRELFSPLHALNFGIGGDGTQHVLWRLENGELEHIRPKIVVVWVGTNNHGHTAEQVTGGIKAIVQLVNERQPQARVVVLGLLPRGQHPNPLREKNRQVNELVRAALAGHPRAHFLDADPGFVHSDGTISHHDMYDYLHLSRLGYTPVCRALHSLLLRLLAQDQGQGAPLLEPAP
PAFAH1B2 FP inh – PAFAH1B2 (human) inhibition. inhibition, % at 3.39 µM. AID 492953. P68402. recombinant PAFAH1B2, FP-rhodamine activity probe, fluorescence polarization. 340,000 compounds, 1.2% hits;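 active = inhibition above the mean of all tested compounds plus 3 SD, cut at about 24% in these data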
ASAP1 inh – blocks human ASAP1-stimulated Arf1 GTP hydrolysis; Q9ULH1; GDP FP detection; inhibition, % at 16.5 µM; 360,000 compounds, 0.19% hits; AID 624377; in the data active = inhibition above about 25%
ARFGAP1 inhibitor – inhibits rat ARF GTPase activating protein 1. Arfgap1-stimulated ARF1 GTP hydrolysis, GDP FP detection. inhibition, % at 16.5 µM. 360,000 compounds, 0.26% hits. AID 651572;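 active = inhibition above a per-plate limit, mean inhibition of low control wells plus 3 SD, cut at about 25% in these data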
Target sequence (Q62848 1-136 limits assumed): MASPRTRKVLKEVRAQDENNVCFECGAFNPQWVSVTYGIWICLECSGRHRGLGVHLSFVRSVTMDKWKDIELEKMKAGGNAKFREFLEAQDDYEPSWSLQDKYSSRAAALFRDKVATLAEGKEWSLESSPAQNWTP
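Material: rat Arfgap1 catalytic domain, aa 1-136; also added: human ARF1(Δ1-17)-GTP substrate; compound dosing: one concentration, 16.5 µM, DMSO 1.26%; incubation: GTP hydrolysis reaction 2 h at 25 °C; measured by: Tracer-displacement fluorescence polarization with EDTA stop, 620/688 nm; evaluation: % inhibition from polarization; repeats: one replicate per compound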
PAFAH2 inh – PAFAH2 (human) inhibition; Q99487; recombinant PAFAH2, FP-rhodamine activity probe, fluorescence polarization; inhibition, % at 3.39 µM; 340,000 compounds, 0.99% hits;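 active = inhibition above the mean over all tested compounds plus 3 SD, cut at about 30% in these data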;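 note: inhibitors block probe labeling of enzyme so polarization drops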
pPAFAH inh – pPAFAH (human) enzyme inhibition. Q13093. recombinant pPAFAH, FP-rhodamine probe fluorescence polarization. inhibition, % at 3.39 µM. 330,000 compounds, 1.5% hits;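 active = inhibition above the mean inhibition across the screen plus 3 SD, cut at about 25% in these data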;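 note: inhibitors block binding of the rhodamine activity-based probe so polarization drops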
ARFGAP1 confirm – confirmation of rat ARFGAP1 inhibitors. inhibition, % at 16.5 µM. shares compounds with ARFGAP1 inhibitor. 890 compounds, 30% hits. ARFGAP1-stimulated ARF1 GTP hydrolysis, GDP tracer FP;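 active = average inhibition over triplicates above the hit cutoff set in the earlier primary screen, cut at about 25% in these data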
Hits are given with their value; - = inactive; . = no result shown. Most compounds without a hit are left out; they make up all but 2.8% or so of the library.

SMILES | PAFAH1B3 inh | PAFAH1B2 FP inh | ASAP1 inh | ARFGAP1 inhibitor | PAFAH2 inh | pPAFAH inh | ARFGAP1 confirm
O=C(NCc1ccc2c(c1)OCO2)c1ccc2c(c1)OCO2 | - | - | - | - | - | - | .
O=C(CCn1c(=S)oc2ccccc21)Nc1ccccc1Br | - | - | - | - | - | - | .
Cc1[nH]c2c(C)cccc2c1CCNC(=O)c1ccc2c(c1[N+](=O)[O-])C(=O)c1ccccc1C2=O | 40 | - | - | 26 | - | - | -
COC(=O)c1ccc2nc(C3CCCCC3)c(Cc3ccccc3)n2c1 | . | . | - | - | . | . | .
O=C1c2cc(CO)cc(O)c2C(=O)c2c(O[C@@H]3OC(CO)[C@@H](O)[C@@H](O)[C@@H]3O)cccc21 (some centres undefined) | - | - | - | - | - | - | .
O=C(Nc1cccc(Cl)c1)Nc1sccc1-c1nc2ccccc2s1 | . | . | - | 27 | . | - | -
Cc1ccc(S(=O)(=O)N2[C@@H](CO)CO[C@H]2CC(=O)c2ccccc2)cc1 | . | . | - | - | . | . | .
COc1ccc(CNS(=O)(=O)CCNCc2ccccc2OC)cc1 | - | - | - | 52 | - | . | -
O=C(NNC(=O)c1ccccc1F)c1cccc(S(=O)(=O)N2CCc3ccccc32)c1 | - | - | - | - | - | - | .
CCOc1ncccc1C(=O)OCC(=O)Nc1c(C)cccc1C | - | - | - | - | - | - | .
CCOc1cc(C(=O)OCC(=O)c2c(C)[nH]c3ccccc23)ccc1OCC(=O)N1CCOCC1 | - | - | - | - | - | - | .
Cc1onc(-c2ccccc2Cl)c1C(=O)N1CCC(C(N)=O)CC1 | - | - | - | 32 | - | . | -
COc1cc(/C=N/Nc2ncnc3sc4c(c23)CCC4)ccc1O | - | - | - | 26 | - | . | -
CC(/C=C/c1ccccc1)=N/NC(=O)CNC(=O)c1ccccc1F | - | - | - | - | - | - | .
COc1ccc(/C=N/NC(=O)c2cc3cc(OC)c(OC)cc3[nH]2)cc1 | - | - | - | 39 | - | - | 51
Cc1ccc2nc(-c3ccc(SCC(=O)Nc4nc(C)cs4)nc3)[nH]c2c1 | - | - | - | 25 | - | - | 33
CC(NC(=O)CCc1c[nH]c2ccccc12)c1ccccc1 (centres undefined) | - | - | - | - | - | - | .
Cn1c(=O)c2c(-c3ccccc3F)c3c(nc2n(C)c1=O)-c1ccccc1C3O (centres undefined) | - | - | - | 25 | - | - | -
O=C(Cc1cccs1)Nc1cccc(-c2nc3cc4ccccc4cc3[nH]2)c1 | - | - | - | 25 | - | - | 25
CCOCCn1ccc2c(OCC(=O)Nc3ccccc3OC)cccc2c1=O | - | - | - | - | - | - | .
Cc1ccc2nc(SCC(=O)c3ccccc3)nc(=O)n2c1 | - | - | - | 37 | - | - | 47
Cc1ccc2nc(SCC(=O)N3CCCC3)nc(=O)n2c1 | - | - | - | 61 | - | - | 44
O=C(COC(=O)c1ccccc1O)NCCC1=CCCCC1 | - | - | - | - | - | - | .

Screens deposited in PubChem by The Scripps Research Institute Molecular Screening Center.
